Measured values reported in ChEMBL document CHEMBL4266010, “Synthesis, Biological Evaluation of Fluorescent 23-Hydroxybetulinic Acid Probes, and Their Cellular Localization Studies” (ACS Med Chem Lett, 2018).
Activity calls are given as the source filed them. No cut-off for these calls is given here.

Assays:
[1] = Antiproliferative activity against HELF after 72 hrs by MTT assay; design: species or system Homo sapiens
Method in brief: (§1)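 MTT assay on B16F10 mouse skin melanoma, MCF-7 human breast cancer and Helf human embryonic lung fibroblast cells. Doxorubicin served as reference. Values are mean ± SD of three independent experiments.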

MCF7 = assay: Antiproliferative activity against human MCF7 cells after 72 hrs by MTT assay; assay type: functional, cell-based; conditions: MCF7, 72 h; method in brief: as §1
B16-F10 [2] = assay: Antiproliferative activity against mouse B16F10 cells after 72 hrs by MTT assay; assay type: functional, cell-based; conditions: B16-F10, 72 h; method in brief: as §1
[3] = Drug uptake in mouse B16F10 cells up to 50 uM after 1 hr by fluorescence microscopic method; assay type: ADME, cell-based; conditions: b16-f10, 1 h
Method in brief: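 Live B16F10 cells stained 1 h with the unconjugated coumarin dye at up to 50 μM as control. Intracellular fluorescence examined by microscopy.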

B16-F10 [4] = assay: Induction of apoptosis in mouse B16F10 cells assessed as increase in caspase-9 protein expression at 1.5 to 6 uM after 48 hrs by Western blot analysis; assay type: functional, cell-based
Method in brief: (§2)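 B16F10 cells treated with parent acid (0, 7.5, 15, 30 μM) or probe (0, 1.5, 3.0, 6.0 μM). Bax, Bcl-2, cytochrome c, caspase 3 and caspase 9 detected by Western blot with GAPDH loading control. Band density normalized to GAPDH as relative expression. Values are mean ± SD of three independent experiments; P values for control vs treated.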

[5] = Drug uptake in mouse B16F10 cell lysosomes at 4 uM after 1 hr by LysoTracker staining based confocal laser scanning microscopic method; assay type: ADME, subcellular, Lysosome; conditions: b16-f10, 1 h
Method in brief: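 Live B16F10 cells co-stained with the coumarin probe at 4 μM and LysoTracker Red, with DAPI nuclear counterstain. Imaged by confocal microscopy, probe visualized as green and lysosomes as red.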

[6] = Drug uptake in mouse B16F10 cells at 10 uM up to 240 mins mins by flow cytometry; assay type: ADME, cell-based; conditions: b16-f10, 4 h
Method in brief: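 Live B16F10 cells incubated with 10 μM coumarin probe over a time course (0–120 min and beyond). Intracellular fluorescence intensity quantified by flow cytometry.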

[7] = Drug uptake in mouse B16F10 cells after 15 mins by fluorescence microscopic method; assay type: ADME, cell-based; conditions: b16-f10, 0.25 h
Method in brief: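 Live B16F10 cells incubated with the coumarin-labelled probe (10 μM among several concentrations) over a time course. Intracellular fluorescence imaged by fluorescence microscopy. Probe excitation/emission maxima 415/475 nm.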

B16-F10 [8] = assay: Induction of mitochondrial membrane potential loss in mouse B16F10 cells at 1.5 to 6 uM after 48 hrs by JC-1 dye based flow cytometry; assay type: functional, cell-based
Method in brief: (§3)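 B16F10 cells incubated 48 h with parent acid (0, 7.5, 15, 30 μM) or probe (0, 1.5, 3.0, 6.0 μM), then stained with JC-1. Percentage of cells with collapsed mitochondrial membrane potential determined by flow cytometry.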

B16-F10 [9] = assay: Induction of apoptosis in mouse B16F10 cells assessed as decrease in Bcl2 protein expression at 1.5 to 6 uM after 48 hrs by Western blot analysis; assay type: functional, cell-based; method in brief: as §2
B16-F10 [10] = assay: Induction of apoptosis in mouse B16F10 cells assessed as increase in caspase-3 protein expression at 1.5 to 6 uM after 48 hrs by Western blot analysis; assay type: functional, cell-based; method in brief: as §2
[11] = Drug uptake in mouse B16F10 cell mitochondria at 4 uM after 1 hr by MitoTracker dye based confocal laser scanning microscopic method; assay type: ADME; conditions: b16-f10, 1 h
Method in brief: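 Live B16F10 cells incubated 1 h with the coumarin probe at 4 μM together with MitoTracker. Imaged by confocal laser scanning microscopy with probe excitation at 415 nm (green) and MitoTracker […] at 579 nm (red). Colocalization read from overlay of the two channels.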

B16-F10 [12] = assay: Induction of apoptosis in mouse B16F10 cells assessed as increase in Bax protein expression at 1.5 to 6 uM after 48 hrs by Western blot analysis; assay type: functional, cell-based; method in brief: as §2
B16-F10 [13] = assay: Induction of apoptosis in mouse B16F10 cells assessed as increase in cytochrome-c protein expression at 1.5 to 6 uM after 48 hrs by Western blot analysis; assay type: functional, cell-based; method in brief: as §2
[14] = Drug uptake in mouse B16F10 cell nucleus at 4 uM after 1 hr by DAPI staining based confocal laser scanning microscopic method; assay type: ADME, subcellular; conditions: b16-f10, 1 h
B16-F10 [15] = assay: Induction of mitochondrial membrane potential loss in mouse B16F10 cells at 30 uM after 48 hrs by JC-1 dye based flow cytometry (reference value: 1.79%); assay type: functional; method in brief: as §3
B16-F10 [16] = assay: Induction of apoptosis in mouse B16F10 cells assessed as increase in caspase-9 protein expression at 7.5 to 30 uM after 48 hrs by Western blot analysis; assay type: functional, cell-based; method in brief: as §2
B16-F10 [17] = assay: Induction of apoptosis in mouse B16F10 cells assessed as increase in caspase-3 protein expression at 7.5 to 30 uM after 48 hrs by Western blot analysis; assay type: functional, cell-based; method in brief: as §2
B16-F10 [18] = assay: Induction of apoptosis in mouse B16F10 cells assessed as increase in Bax protein expression at 7.5 to 30 uM after 48 hrs by Western blot analysis; assay type: functional, cell-based; method in brief: as §2
B16-F10 [19] = assay: Induction of mitochondrial membrane potential loss in mouse B16F10 cells at 15 uM after 48 hrs by JC-1 dye based flow cytometry (reference value: 1.79%); assay type: functional; method in brief: as §3
B16-F10 [20] = assay: Induction of apoptosis in mouse B16F10 cells assessed as increase in cytochrome-c protein expression at 7.5 to 30 uM after 48 hrs by Western blot analysis; assay type: functional, cell-based; method in brief: as §2
B16-F10 [21] = assay: Induction of mitochondrial membrane potential loss in mouse B16F10 cells at 7.5 uM after 48 hrs by JC-1 dye based flow cytometry (reference value: 1.79%); assay type: functional; method in brief: as §3
B16-F10 [22] = assay: Induction of apoptosis in mouse B16F10 cells assessed as decrease in Bcl2 protein expression at 7.5 to 30 uM after 48 hrs by Western blot analysis; assay type: functional, cell-based; method in brief: as §2

| Compound | IC50 [1] [µM] | IC50 (MCF7) [µM] | IC50 (B16-F10 [2]) [µM] | also measured |
| --- | --- | --- | --- | --- |
| C=C(C)[C@@H]1CC[C@]2(C(=O)O)CC[C@]3(C)[C@H](CC[C@@H]4[C@@]5(C)CC[C@H](O)[C@@](C)(COC(=O)CCC(=O)NCCCCNC(=O)c6cc7ccc(N(CC)CC)cc7oc6=O)[C@@H]5CC[C@]43C)[C@@H]12 | 17.6 | 9.7 | 7.77 | – |
| C=C(C)[C@@H]1CC[C@]2(C(=O)O)CC[C@]3(C)[C@H](CC[C@@H]4[C@@]5(C)CC[C@H](O)[C@@](C)(COC(=O)CCC(=O)OCCOC(=O)c6cc7ccc(N(CC)CC)cc7oc6=O)[C@@H]5CC[C@]43C)[C@@H]12 | 23.8 | 19.7 | 11.8 | – |
| CCN(CC)c1ccc2cc(C(=O)NCCNC(=O)CCC(=O)O)c(=O)oc2c1 | – | – | > 100 | Drug uptake [3]: Not Active |
| C=C(C)[C@@H]1CC[C@]2(C(=O)O)CC[C@]3(C)[C@H](CC[C@@H]4[C@@]5(C)CC[C@H](O)[C@@](C)(COC(=O)CCC(=O)OCCOCCOCCOC(=O)c6cc7ccc(N(CC)CC)cc7oc6=O)[C@@H]5CC[C@]43C)[C@@H]12 | 19.4 | 24.2 | 30 | – |
| C=C(C)[C@@H]1CC[C@]2(C(=O)O)CC[C@]3(C)[C@H](CC[C@@H]4[C@@]5(C)CC[C@H](O)[C@@](C)(COC(=O)CCC(=O)OCCNC(=O)c6cc7ccc(N(CC)CC)cc7oc6=O)[C@@H]5CC[C@]43C)[C@@H]12 | 25.1 | 18.1 | 10.5 | – |
| COc1cccc2c1C(=O)c1c(O)c3c(c(O)c1C2=O)C[C@@](O)(C(=O)CO)C[C@@H]3O[C@H]1C[C@H](N)[C@H](O)[C@H](C)O1 [DOXORUBICIN] | 0.21 | 0.15 | 0.19 | – |
| C=C(C)[C@@H]1CC[C@]2(C(=O)O)CC[C@]3(C)[C@H](CC[C@@H]4[C@@]5(C)CC[C@H](O)[C@@](C)(COC(=O)CCC(=O)NCCOC(=O)c6cc7ccc(N(CC)CC)cc7oc6=O)[C@@H]5CC[C@]43C)[C@@H]12 | 24 | 19.9 | 11.5 | – |
| C=C(C)[C@@H]1CC[C@]2(C(=O)O)CC[C@]3(C)[C@H](CC[C@@H]4[C@@]5(C)CC[C@H](O)[C@@](C)(COC(=O)CCC(=O)NCCNC(=O)c6cc7ccc(N(CC)CC)cc7oc6=O)[C@@H]5CC[C@]43C)[C@@H]12 | 11.7 | 6.26 | 4.07 | Activity (B16-F10 [4]): Active; Drug uptake [5]: Not Active; Drug uptake [6]: Active; Drug uptake [7]: Dose-dependent effect; Activity (B16-F10 [8]): Active; Activity (B16-F10 [9]): Active; Activity (B16-F10 [10]): Active; Drug uptake [11]: Active; Activity (B16-F10 [12]): Active; Activity (B16-F10 [13]): Active; Drug uptake [14]: Not Active |
| C=C(C)[C@@H]1CC[C@]2(C(=O)O)CC[C@]3(C)[C@H](CC[C@@H]4[C@@]5(C)CC[C@H](O)[C@@](C)(CO)[C@@H]5CC[C@]43C)[C@@H]12 | 31.5 | 20.8 | 24.5 | Activity (B16-F10 [15]): 42.87%; Activity (B16-F10 [16]): Active; Activity (B16-F10 [17]): Active; Activity (B16-F10 [18]): Active; Activity (B16-F10 [19]): 22.85%; Activity (B16-F10 [20]): Active; Activity (B16-F10 [21]): 10.57%; Activity (B16-F10 [22]): Active |
| C=C(C)[C@@H]1CC[C@]2(C(=O)O)CC[C@]3(C)[C@H](CC[C@@H]4[C@@]5(C)CC[C@H](O)[C@@](C)(COC(=O)CCCCCNC(=O)c6cc7ccc(N(CC)CC)cc7oc6=O)[C@@H]5CC[C@]43C)[C@@H]12 | 79.7 | 37.8 | 12.3 | – |
| C=C(C)[C@@H]1CC[C@]2(C(=O)O)CC[C@]3(C)[C@H](CC[C@@H]4[C@@]5(C)CC[C@H](O)[C@@](C)(COC(=O)COCCOCCNC(=O)c6cc7ccc(N(CC)CC)cc7oc6=O)[C@@H]5CC[C@]43C)[C@@H]12 | 10.8 | 8.16 | 5.25 | – |
| C=C(C)[C@@H]1CC[C@]2(C(=O)O)CC[C@]3(C)[C@H](CC[C@@H]4[C@@]5(C)CC[C@H](O)[C@@](C)(COC(=O)CCC(=O)OCCOCCOC(=O)c6cc7ccc(N(CC)CC)cc7oc6=O)[C@@H]5CC[C@]43C)[C@@H]12 | 21.4 | 30.5 | 35.5 | – |
| C=C(C)[C@@H]1CC[C@]2(C(=O)O)CC[C@]3(C)[C@H](CC[C@@H]4[C@@]5(C)CC[C@H](O)[C@@](C)(COC(=O)CCCNC(=O)c6cc7ccc(N(CC)CC)cc7oc6=O)[C@@H]5CC[C@]43C)[C@@H]12 | 27.8 | 18.1 | 11.3 | – |
